Active and inactive are the calls of the source. The rule behind the calls is not given here.
Experiments:
[1] = test system: Trypanosoma cruzi; assay: Antitrypanosomal activity against Trypanosoma cruzi CL Brener trypomastigotes infected in Vero cells assessed as parasite lysis at 25 uM after 19 hrs relative to untreated control; type: functional
Procedure, shortened: (§1)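 Cell-culture trypomastigotes released from infected Vero cells (37 °C, 5% CO2, 5–7 days), collected by centrifugation and allowed 4 h at 37 °C to swim off. Supernatant parasites exposed to 10.0–50.0 μM for 2–26 h; lysis counted in a Neubauer chamber relative to untreated parasites; three independent experiments.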

[2] = test system: Trypanosoma cruzi; assay: Antitrypanosomal activity against Trypanosoma cruzi CL Brener trypomastigotes infected in Vero cells assessed as parasite lysis at 50 uM after 2 hrs relative to untreated control; type: functional; procedure, shortened: as §1
[3] = test system: Trypanosoma cruzi; assay: Antitrypanosomal activity against Trypanosoma cruzi CL Brener trypomastigotes infected in Vero cells assessed as parasite lysis at 50 uM after 19 hrs relative to untreated control; type: functional; procedure, shortened: as §1
[4] = test system: Trypanosoma cruzi; assay: Antitrypanosomal activity against Trypanosoma cruzi CL Brener epimastigotes after 5 days by MTT assay; type: functional; conditions: 120 h, read-out: ID50
Procedure, shortened: (§2)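 Epimastigotes (T. cruzi strains, BHI-Tryptose + 5% FBS, 28 °C) or L. braziliensis LTB300 promastigotes (axenic RPMI + 5% FBS, 28 °C) from exponential culture in 24-well plates; compounds from DMSO stock added for 5 days. Washed in PBS, 0.4 mg/mL MTT at 37 °C for 3 h, formazan dissolved in DMSO, OD595 read. Triplicate per concentration, six growth controls; 1.0–50.0 μM dose-response, ID50 = concentration reducing absorbance ratio to 50%; three independent experiments.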

[5] = test system: Trypanosoma cruzi; assay: Antitrypanosomal activity against Trypanosoma cruzi Y epimastigotes after 5 days by MTT assay; type: functional; conditions: 120 h, read-out: ID50; procedure, shortened: as §2
[6] = test system: Leishmania braziliensis; assay: Antiparasitic activity against Leishmania braziliensis MHOM/BR/00/LTB300 after 5 days by MTT assay; type: functional; conditions: MHOM/BR/00/LTB300, 120 h, read-out: ID50; procedure, shortened: as §2
[7] = test system: Trypanosoma cruzi; assay: Antitrypanosomal activity against Trypanosoma cruzi Colombiana assessed as parasitic cytotoxicity at 25 uM after 5 days by MTT assay; type: functional
Procedure, shortened: (§3)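 Single 25 μM dose for 5 days on exponential-phase epimastigotes in BHI-Tryptose + 5% FBS, 24-well plates; MTT 0.4 mg/mL, 3 h at 37 °C after PBS wash, formazan in DMSO, OD595. PCyt = [[…] (ODd − ODdm)/(ODc − ODcm)] × 100 with medium-only blanks, compound-in-medium blanks and growth controls; three independent experiments.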

[8] = test system: Trypanosoma cruzi; assay: Reduction of end products excretion levels in Trypanosoma cruzi Y epimastigotes after 2 days by [1H]NMR method; type: functional, organism-based
Procedure, shortened: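 Y-strain epimastigotes treated 2 days with 5 μM compound; culture centrifuged 1500 g, 10 min, 4 °C, parasite-free supernatant stored at −20 °C. Supernatant plus DMF internal standard and D2O run by 1H NMR with water suppression; metabolite peaks confirmed by spiking and standards, compared to untreated and parasite-free medium.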

[9] = test system: Trypanosoma cruzi; assay: Antitrypanosomal activity against Trypanosoma cruzi CL Brener epimastigotes assessed as parasitic cytotoxicity at 25 uM after 5 days by MTT assay; type: functional; procedure, shortened: as §3
[10] = test system: Trypanosoma cruzi; assay: Antitrypanosomal activity against Trypanosoma cruzi Tulahuen 2 epimastigotes assessed as inhibition of parasite growth after 5 days; type: functional; conditions: Trypanosoma cruzi, Tulahuen 2, 120 h; read-out: ID50 (the source's name)
Procedure, shortened: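 Stationary-phase (10-day) Tulahuen 2 epimastigotes inoculated at 1×10^6 cells/mL in BHI-Tryptose + 5% FBS, 28 °C, drug added from DMSO stock (final DMSO ≤0.4%; control 0.4% DMSO). Growth followed as A600; inhibition from day-5 vs day-0 absorbance relative to control. ID50 = concentration reducing absorbance ratio to 50%; three independent experiments.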

[11] = test system: Trypanosoma cruzi; assay: Antitrypanosomal activity against Trypanosoma cruzi CL Brener trypomastigotes infected in Vero cells assessed as parasite lysis at 5 uM after 22 hrs relative to untreated control; type: functional
[12] = test system: Trypanosoma cruzi; assay: Antitrypanosomal activity against Trypanosoma cruzi CL Brener trypomastigotes infected in Vero cells assessed as parasite lysis at 10 uM after 2 hrs relative to untreated control; type: functional; procedure, shortened: as §1
[13] = test system: Trypanosoma cruzi; assay: Antitrypanosomal activity against Trypanosoma cruzi CL Brener trypomastigotes infected in Vero cells assessed as parasite lysis at 10 uM after 3 hrs relative to untreated control; type: functional; procedure, shortened: as §1
[14] = test system: Trypanosoma cruzi; assay: Antitrypanosomal activity against Trypanosoma cruzi CL Brener trypomastigotes infected in Vero cells assessed as parasite lysis at 10 uM after 22 hrs relative to untreated control; type: functional; procedure, shortened: as §1
[15] = test system: Trypanosoma cruzi; assay: Antitrypanosomal activity against Trypanosoma cruzi CL Brener trypomastigotes infected in Vero cells assessed as parasite lysis at 10 uM after 26 hrs relative to untreated control; type: functional; procedure, shortened: as §1

Compound: CC1(C)[N+]([O-])=c2ccc(/C=C/c3ccccc3)cc2=[N+]1[O-]
- Activity [1]: 64%
- Activity [2]: 32%
- Activity [3]: 100%
- IC50 [4]: 8.5 µM
- IC50 [5]: 6 µM
- IC50 [6]: 3.5 µM
- Activity [7]: 92.3%
- Activity [8]: Active
- Activity [9]: 78.4%
- IC50 [10]: 3.4 µM
- Activity [11]: 31%
- Activity [12]: 3%
- Activity [13]: 32%
- Activity [14]: 84%
- Activity [15]: 100%

Source: ChEMBL document CHEMBL1155286, “Second generation of 2H-benzimidazole 1,3-dioxide derivatives as anti-trypanosomatid agents: synthesis, biological evaluation, and mode of action studies” (Eur J Med Chem, 2009)
